# From ChEMBL document CHEMBL3112482, “Nonclassical antifolates, part 5. Benzodiazepine analogs as a new class of DHFR inhibitors: synthesis, antitumor testing and molecular modeling study” (Eur J Med Chem, 2014)
# Tests used:
# Type in all cases: functional
# [1] = test system: LOX IMVI; assay: Growth inhibition of human LOXIMVI cells at 10 uM after 48 hrs; details: read-out: GI
# How it was run: (§1)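 Single-dose primary screen in the NCI 60 human tumour cell line panel, run at the NCI facility. The panel covers nine subpanels: leukaemia, non-small cell lung, colon, CNS, melanoma, ovarian, renal, prostate and breast. Read-out was percent growth of treated cells, shown as a mean graph and reported as percent growth inhibition.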
# [2] = test system: M14; assay: Growth inhibition of human M14 cells at 10 uM after 48 hrs; details: M14, 48 h, read-out: GI; how it was run: as §1
# [3] = test system: OVCAR-8; assay: Growth inhibition of human OVCAR8 cells at 10 uM after 48 hrs; details: OVCAR-8, 48 h, read-out: GI; how it was run: as §1
# [4] = test system: SF-295; assay: Growth inhibition of human SF295 cells at 10 uM after 48 hrs; details: SF-295, 48 h, read-out: GI
# How it was run: (§2)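 NCI 60-cell-line disease-oriented human tumor panel, single-dose primary screen at 10 µM. Data given as mean-graph percent growth of treated cells, reported as percent growth inhibition (GI %).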
# [5] = test system: HT-29; assay: Growth inhibition of human HT-29 cells at 10 uM after 48 hrs; details: HT-29, 48 h, read-out: GI; how it was run: as §1
# [6] = test system: HCT-15; assay: Growth inhibition of human HCT15 cells at 10 uM after 48 hrs; details: HCT-15, 48 h, read-out: GI; how it was run: as §1
# [7] = test system: UACC-62; assay: Growth inhibition of human UACC62 cells at 10 uM after 48 hrs; details: UACC-62, 48 h, read-out: GI; how it was run: as §2
# [8] = test system: BT-549; assay: Growth inhibition of human BT549 cells at 10 uM after 48 hrs; details: BT-549, 48 h, read-out: GI; how it was run: as §1
# [9] = test system: HOP-62; assay: Growth inhibition of human HOP62 cells at 10 uM after 48 hrs; details: HOP-62, 48 h, read-out: GI; how it was run: as §1
# [10] = test system: U-251; assay: Growth inhibition of human U251 cells at 10 uM after 48 hrs; details: U-251, 48 h, read-out: GI; how it was run: as §2
# [11] = test system: NCI-H226; assay: Growth inhibition of human NCI-H226 cells at 10 uM after 48 hrs; details: NCI-H226, 48 h, read-out: GI; how it was run: as §1
# [12] = test system: NCI-H522; assay: Growth inhibition of human NCI-H522 cells at 10 uM after 48 hrs; details: NCI-H522, 48 h, read-out: GI; how it was run: as §1
# [13] = test system: A549; assay: Growth inhibition of human A549 cells at 10 uM after 48 hrs; details: A549, 48 h, read-out: GI; how it was run: as §1
# [14] = test system: SK-MEL-2; assay: Growth inhibition of human SK-MEL-2 cells at 10 uM after 48 hrs; details: SK-MEL-2, 48 h, read-out: GI; how it was run: as §2
# [15] = test system: OVCAR-3; assay: Growth inhibition of human OVCAR3 cells at 10 uM after 48 hrs; details: OVCAR-3, 48 h, read-out: GI; how it was run: as §1
# [16] = test system: Malme-3M; assay: Growth inhibition of human MALME-3M cells at 10 uM after 48 hrs; details: read-out: GI; how it was run: as §1
# [17] = test system: MOLT-4; assay: Growth inhibition of human MOLT4 cells at 10 uM after 48 hrs; details: MOLT-4, 48 h, read-out: GI; how it was run: as §1
# [18] = test system: MDA-MB-435; assay: Growth inhibition of human MDA-MB-435 cells at 10 uM after 48 hrs; details: MDA-MB-435, 48 h, read-out: GI; how it was run: as §1
# [19] = test system: SN12C; assay: Growth inhibition of human SN12C cells at 10 uM after 48 hrs; details: read-out: GI; how it was run: as §2
# [20] = test system: RPMI-8226; assay: Growth inhibition of human RPMI8226 cells at 10 uM after 48 hrs; details: RPMI-8226, 48 h, read-out: GI; how it was run: as §1
# [21] = test system: COLO 205; assay: Growth inhibition of human COLO205 cells at 10 uM after 48 hrs; details: COLO 205, 48 h, read-out: GI; how it was run: as §1
# [22] = Cytotoxicity against human colon cancer cells at 10 uM after 48 hrs; details: Cancer cell lines; how it was run: as §1
# [23] = Cytotoxicity against human melanoma cells at 10 uM after 48 hrs; details: Melanoma cell; how it was run: as §1
# [24] = Cytotoxicity against human prostate cancer cells at 10 uM after 48 hrs; details: Cancer cell lines
# [25] = Cytotoxicity against human CNS cancer cells at 10 uM after 48 hrs; details: Cancer cell lines
# [26] = Cytotoxicity against human non-small cell lung cancer cells at 10 uM after 48 hrs; details: Cancer cell lines; how it was run: as §1
# [27] = Cytotoxicity against human renal cancer cells at 10 uM after 48 hrs; details: Cancer cell lines
# [28] = Cytotoxicity against human breast cancer cells at 10 uM after 48 hrs; details: Cancer cell lines; how it was run: as §1
# [29] = read-out: LC50 (the source's name)
smiles,measurement,setting,value
COc1ccc(/C=C2\CCCC3=C(c4ccc(OC)cc4)Nc4ccccc4N=C32)cc1,inhibition of growth at 10 µM,[1],42.6%
same,inhibition of growth at 10 µM,[2],< 30%
same,inhibition of growth at 10 µM,[3],< 30%
same,inhibition of growth at 10 µM,[4],< 30%
same,inhibition of growth at 10 µM,[5],< 30%
same,inhibition of growth at 10 µM,[6],< 30%
same,inhibition of growth at 10 µM,[7],32%
same,inhibition of growth at 10 µM,[8],< 30%
same,inhibition of growth at 10 µM,[9],< 30%
same,inhibition of growth at 10 µM,[10],< 30%
same,inhibition of growth at 10 µM,[11],< 30%
same,inhibition of growth at 10 µM,[12],93.4%
same,inhibition of growth at 10 µM,[13],< 30%
same,inhibition of growth at 10 µM,[14],< 30%
same,inhibition of growth at 10 µM,[15],< 30%
same,inhibition of growth at 10 µM,[16],< 30%
same,inhibition of growth at 10 µM,[17],< 30%
same,inhibition of growth at 10 µM,[18],86.2%
same,inhibition of growth at 10 µM,[19],< 30%
same,inhibition of growth at 10 µM,[20],74.3%
same,inhibition of growth at 10 µM,[21],< 30%
Clc1ccc(/C=C2\CCCC3=C(c4ccc(Cl)cc4)Nc4ccccc4N=C32)cc1,GI50,[22],2.4 µM
same,TGI,[22],6.4 µM
same,CC50,[22]; [29],38.8 µM
same,inhibition of growth at 10 µM,[2],70.9%
same,inhibition of growth at 10 µM,[3],34.3%
same,GI50,[23],9.5 µM
same,TGI,[23],24.3 µM
same,CC50,[23]; [29],64.2 µM
same,inhibition of growth at 10 µM,[4],< 30%
same,inhibition of growth at 10 µM,[5],84.1%
same,inhibition of growth at 10 µM,[6],36.4%
same,inhibition of growth at 10 µM,[7],< 30%
same,GI50,[24],5.1 µM
same,LC50,[24],> 100 µM
same,TGI,[24],61.9 µM
same,inhibition of growth at 10 µM,[8],< 30%
same,GI50,[25],4.9 µM
same,TGI,[25],52.4 µM
same,CC50,[25]; [29],84.3 µM
same,inhibition of growth at 10 µM,[9],< 30%
same,inhibition of growth at 10 µM,[10],79.2%
same,inhibition of growth at 10 µM,[11],< 30%
same,inhibition of growth at 10 µM,[12],80.1%
same,inhibition of growth at 10 µM,[13],< 30%
same,inhibition of growth at 10 µM,[14],< 30%
same,inhibition of growth at 10 µM,[15],33%
same,inhibition of growth at 10 µM,[16],< 30%
same,GI50,[26],9 µM
same,TGI,[26],35.2 µM
same,CC50,[26]; [29],81.3 µM
same,CC50,[27],64 µM
same,GI50,[27],3.3 µM
same,TGI,[27],29.1 µM
same,inhibition of growth at 10 µM,[17],34.2%
same,inhibition of growth at 10 µM,[18],88.2%
same,inhibition of growth at 10 µM,[19],< 30%
same,inhibition of growth at 10 µM,[21],31.9%
same,GI50,[28],4.6 µM
same,LC50 (concentration killing 50% of cells),[28],88.1 µM
same,TGI,[28],58.2 µM
